Columns and labels:
Trypanothione reductase [1] = biological target: Trypanothione reductase (Trypanosoma brucei brucei, UniProt P39051); experiment: Inhibition of recombinant trypanothione reductase from Trypanosoma brucei brucei S427 by DTNB-coupled spectrophotometric assay
How it was run: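 Recombinant T. brucei brucei S427 TryR tested in a nonenzymatically coupled spectrophotometric assay, where DTNB reduction to TNB is followed as A412 increase. IC50 is the mean of independent duplicates (at least two replicates).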

Trypanothione reductase [2] = biological target: Trypanothione reductase (Trypanosoma cruzi, UniProt P28593); experiment: Inhibition of trypanothione reductase from Trypanosoma cruzi by DTNB-coupled spectrophotometric assay
[3] = biological target: T1, Glutathione reductase, mitochondrial (Homo sapiens, UniProt P00390); experiment: Inhibition of human glutathione reductase
T1 sequence (P00390 whole entry): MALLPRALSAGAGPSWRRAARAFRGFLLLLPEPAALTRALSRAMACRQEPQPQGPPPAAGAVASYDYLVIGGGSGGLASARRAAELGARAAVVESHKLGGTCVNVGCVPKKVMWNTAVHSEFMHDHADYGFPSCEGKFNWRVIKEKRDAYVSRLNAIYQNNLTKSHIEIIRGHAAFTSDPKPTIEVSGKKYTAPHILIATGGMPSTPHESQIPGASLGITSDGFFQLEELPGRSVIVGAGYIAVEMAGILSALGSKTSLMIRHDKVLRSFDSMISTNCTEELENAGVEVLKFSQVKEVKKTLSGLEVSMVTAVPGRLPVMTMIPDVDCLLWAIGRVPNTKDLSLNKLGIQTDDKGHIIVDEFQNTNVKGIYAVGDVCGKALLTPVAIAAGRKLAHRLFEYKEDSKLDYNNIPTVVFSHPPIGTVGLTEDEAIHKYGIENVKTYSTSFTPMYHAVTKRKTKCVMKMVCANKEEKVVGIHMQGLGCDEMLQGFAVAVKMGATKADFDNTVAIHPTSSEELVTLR

[4] = system: Trypanosoma brucei brucei; experiment: Antitrypanosomal activity against blood stream form Trypanosoma brucei brucei by resazurin fluorescence-based viability assay; format: functional, organism-based
How it was run: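 Bloodstream-form T. b. brucei parasites and MRC5 cells were assayed in resazurin fluorescence-based viability tests. […] Pentamidine served as the positive control in all T. brucei plates.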

Chain of Trypanothione reductase (Trypanosoma cruzi, UniProt P28593) (P28593 whole entry): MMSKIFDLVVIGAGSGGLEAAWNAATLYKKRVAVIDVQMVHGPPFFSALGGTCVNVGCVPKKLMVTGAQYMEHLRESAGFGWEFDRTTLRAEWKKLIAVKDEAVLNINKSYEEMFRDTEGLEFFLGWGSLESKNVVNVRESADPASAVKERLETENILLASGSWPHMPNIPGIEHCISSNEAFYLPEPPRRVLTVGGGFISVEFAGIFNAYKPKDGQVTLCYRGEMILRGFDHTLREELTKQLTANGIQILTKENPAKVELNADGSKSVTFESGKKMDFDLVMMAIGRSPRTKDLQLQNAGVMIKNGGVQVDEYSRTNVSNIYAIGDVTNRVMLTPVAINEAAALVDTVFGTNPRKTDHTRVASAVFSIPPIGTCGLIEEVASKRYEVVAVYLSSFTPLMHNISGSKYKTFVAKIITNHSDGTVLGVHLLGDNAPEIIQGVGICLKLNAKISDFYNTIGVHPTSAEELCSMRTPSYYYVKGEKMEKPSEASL
Chain of Trypanothione reductase (Trypanosoma brucei brucei, UniProt P39051) (P39051 whole entry): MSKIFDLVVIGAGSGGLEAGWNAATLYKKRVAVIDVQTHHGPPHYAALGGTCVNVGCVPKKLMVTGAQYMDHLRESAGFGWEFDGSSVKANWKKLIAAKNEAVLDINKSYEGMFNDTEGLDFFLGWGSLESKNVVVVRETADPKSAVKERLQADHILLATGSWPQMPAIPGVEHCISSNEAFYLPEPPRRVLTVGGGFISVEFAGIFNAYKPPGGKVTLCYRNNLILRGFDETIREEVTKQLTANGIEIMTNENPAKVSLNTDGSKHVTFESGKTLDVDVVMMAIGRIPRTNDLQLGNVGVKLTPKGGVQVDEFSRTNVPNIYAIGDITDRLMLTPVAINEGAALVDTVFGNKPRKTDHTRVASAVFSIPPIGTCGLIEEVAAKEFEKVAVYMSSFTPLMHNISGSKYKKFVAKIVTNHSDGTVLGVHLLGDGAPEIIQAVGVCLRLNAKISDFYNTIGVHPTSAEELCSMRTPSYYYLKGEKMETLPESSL

Question: Which results are given for `COC(=O)CN1C(C)=Nc2ccc(Br)cc2C1c1ccccc1` (racemic)?
Answer: IC50 (Trypanothione reductase [1]): 6.8 µM; IC50 (Trypanothione reductase [2]): 19 µM; IC50 [3]: > 100 µM; EC50 [4]: 40 µM

From ChEMBL document CHEMBL1833819, “Dihydroquinazolines as a novel class of Trypanosoma brucei trypanothione reductase inhibitors: discovery, synthesis, and characterization of their binding mode by protein crystallography” (J Med Chem, 2011)
